Test results published in ChEMBL document CHEMBL1134641, “Progress toward the development of a safe and effective agent for treating reentrant cardiac arrhythmias: synthesis and evaluation of ibutilide analogues with enhanced metabolic stability and diminished proarrhythmic potential” (2001).

Key:
Canis familiaris [1] = test: Atrial effective refractory period (AERP) measured in canine just after inducing atrial flutter (AFL) termination by the compound at a dose of 1.2 uM/kg; type: functional, Canis lupus familiaris, Heart
Canis familiaris [2] = test: Atrial effective refractory period (AERP) measured in canine just after inducing atrial flutter (AFL) termination by the compound at a dose of 12.0 uM/kg; type: functional, Canis lupus familiaris, Heart
Canis familiaris [3] = test: Atrial effective refractory period (AERP) measured in canine just after inducing atrial flutter (AFL) termination by the compound at a dose of 4.8 uM/kg; type: functional, Canis lupus familiaris, Heart
Canis familiaris [4] = test: Atrial effective refractory period (AERP) measured in canine just after inducing atrial flutter (AFL) termination by the compound at a dose of 7.2 uM/kg; type: functional, Canis lupus familiaris, Heart
Canis familiaris [5] = test: Blood pressure measured in canine 24-h Infarction model at an cumulative intravenous dose of 2.4 uM/kg; type: functional, Canis lupus familiaris
Procedure, shortened: (§1)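 Male mongrel dogs (16-22 kg) with LAD permanently ligated in two stages; studied 24 h later. […] given IV in sequential doses to cumulative 0.24, 0.72, 2.4 µmol/kg. Saline controls (n=8) received vehicle, then a single IV 2.4 µmol/kg dose at the end. Measurements taken at baseline and 15 min after each dose. Means ± SEM, paired t-test, p ≤ 0.05.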

Canis familiaris [6] = test: QT interval measured in canine 24-h Infarction model at a single intravenous dose of 2.4 uM/kg; type: functional, Canis lupus familiaris
Procedure, shortened: (§2)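 Dogs 24 h after two-stage LAD ligation. Compound in saline given iv in sequential doses (cumulative 0.24, 0.72, 2.4 µmol/kg); saline controls then given a single 2.4 µmol/kg iv dose. HR, IVR, BP, QT, spontaneous arrhythmias/min, ERPs and MAPD90 measured at baseline and 15 min after each dose. Means ± SEM, paired t-test, p≤0.05.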

Canis familiaris [7] = test: QT interval measured in canine 24-h Infarction model at an cumulative intravenous dose of 0.72 uM/kg; type: functional, Canis lupus familiaris; procedure, shortened: as §2
Canis familiaris [8] = test: QT interval measured in canine just after inducing atrial flutter (AFL) termination by the compound at a dose of 0.6 umol/kg; type: functional, Canis lupus familiaris, Heart
Procedure, shortened: (§3)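 Conscious, sling-restrained dogs with chronically implanted electrodes, studied after 2 weeks of recovery. Sustained AFL (>5 min) induced. Compound in saline given iv every 5 min to cumulative 0.024-12.0 µmol/kg. At AFL termination, HR, QT (paced cycle length 300 ms), AERP and VERP measured. Measurements then taken 3 min after each further dose. Significance p≤0.05 vs baseline.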

Canis familiaris [9] = test: QT interval measured in canine just after inducing atrial flutter (AFL) termination by the compound at a dose of 7.2 uM/kg; type: functional, Canis lupus familiaris, Heart; procedure, shortened: as §3
Canis familiaris [10] = test: Atrial effective refractory period (AEPR) measured in canine 24-h Infarction model at an cumulative intravenous dose of 0.24 uM/kg; type: functional, Canis lupus familiaris, Cardiac atrium; procedure, shortened: as §1
Canis familiaris [11] = test: Heart Rate measured in canine just after inducing atrial flutter (AFL) termination by the compound at a dose of 7.2 uM/kg; type: functional, Canis lupus familiaris
Canis familiaris [12] = test: Heart Rate measured in canine just after inducing atrial flutter (AFL) termination by the compound at a dose of 9.6 uM/kg; type: functional, Canis lupus familiaris
Canis familiaris [13] = test: Heart rate measured in canine 24-h Infarction model at a single intravenous dose of 2.4 uM/kg; type: functional, Canis lupus familiaris; procedure, shortened: as §1
Canis familiaris [14] = test: Heart rate measured in canine 24-h Infarction model at an cumulative intravenous dose of 2.4 uM/kg; type: functional, Canis lupus familiaris; procedure, shortened: as §1
Canis familiaris [15] = test: Atrial MAPD90 measured in canine 24-h Infarction model at a single intravenous dose of 2.4 uM/kg; type: functional, Canis lupus familiaris, Cardiac atrium; procedure, shortened: as §1
Canis familiaris [16] = test: Number of canine in which sustained ventricular tachycardia (SVT) was observed in PES-induced arrhythmias at an cumulative intravenous dose of 2.4 uM/kg; type: functional, Canis lupus familiaris, Cardiac ventricle
Procedure, shortened: (§4)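 Male mongrel dogs (16-22 kg) with LAD ligated in two stages, studied 24 h later. Programmed electrical stimulation at baseline and 15 min after each iv dose in saline (cumulative 0.24, 0.72, 2.4 µmol/kg). Saline controls then received a single 2.4 µmol/kg iv dose. Responses scored as NI (≤15 beats), NSVT (>15 beats, ends within 30 s), SVT (>30 s, needing pacing or cardioversion) or VF. A positive response was repeated.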

Canis familiaris [17] = test: Number of canine in which sustained ventricular tachycardia (SVT) was observed in PES-induced arrhythmias at an single intravenous dose of 2.4 uM/kg; type: functional, Canis lupus familiaris, Cardiac ventricle; procedure, shortened: as §4
Canis familiaris [18] = test: Number of canine in which ventricular fibrillation (VF) was observed in PES-induced arrhythmias at an single intravenous dose of 2.4 uM/kg; type: functional, Canis lupus familiaris, Cardiac ventricle; procedure, shortened: as §4
Canis familiaris [19] = test: Spontaneous arrhythmias measured in canine 24-h Infarction model at a single intravenous dose of 2.4 uM/kg; type: functional, Canis lupus familiaris; procedure, shortened: as §2
Canis familiaris [20] = test: Spontaneous arrhythmias measured in canine 24-h Infarction model at an cumulative intravenous dose of 2.4 uM/kg; type: functional, Canis lupus familiaris; procedure, shortened: as §2
Canis familiaris [21] = test: Number of canine in which arrhythmias could not be induced at an cumulative intravenous dose of 0.24 uM/kg; type: functional, Canis lupus familiaris; procedure, shortened: as §4
Canis familiaris [22] = test: Number of canine in which arrhythmias could not be induced at an cumulative intravenous dose of 2.4 uM/kg; type: functional, Canis lupus familiaris; procedure, shortened: as §4
Canis familiaris [23] = test: Heart Rate measured in canine just after inducing atrial flutter (AFL) termination by the compound at a dose of 1.2 uM/kg; type: functional, Canis lupus familiaris
Canis familiaris [24] = test: Heart Rate measured in canine just after inducing atrial flutter (AFL) termination by the compound at a dose of 4.8 uM/kg; type: functional, Canis lupus familiaris
Canis familiaris [25] = test: Ventricular effective refractory (VEPR) period measured in canine 24-h Infarction model at a single intravenous dose of 2.4 uM/kg; type: functional, Canis lupus familiaris, Heart; procedure, shortened: as §2
Canis familiaris [26] = organism: Canis familiaris; test: Ventricular effective refractory period ([…]) measured in canine just after inducing atrial flutter (AFL) termination by the compound; type: functional, Canis lupus familiaris, Heart
Procedure, shortened: (§5)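 Conscious dogs, loosely restrained in a sling, with exteriorized electrode leads, studied 2 weeks after instrumentation. AFL was induced and counted as sustained if it lasted 5 min. Compound in saline given intravenously every 5 min to cumulative 0.024-12.0 µmol/kg. VERP was measured at AFL termination and 3 min after each dose. Results are means ± SEM versus baseline, p ≤ 0.05.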

Canis familiaris [27] = test: Ventricular effective refractory period ([…]) measured in canine just after inducing atrial flutter (AFL) termination by the compound at a dose of 12.0 uM/kg; type: functional, Canis lupus familiaris, Heart; procedure, shortened: as §5
Canis familiaris [28] = test: Ventricular effective refractory period ([…]) measured in canine just after inducing atrial flutter (AFL) termination by the compound at a dose of 2.4 uM/kg; type: functional, Canis lupus familiaris, Heart; procedure, shortened: as §5
Canis familiaris [29] = test: Ventricular effective refractory period ([…]) measured in canine just after inducing atrial flutter (AFL) termination by the compound at a dose of 4.8 uM/kg; type: functional, Canis lupus familiaris, Heart; procedure, shortened: as §5
Canis familiaris [30] = test: Number of canine in which sustained ventricular tachycardia (SVT) was observed in PES-induced arrhythmias at an cumulative intravenous dose of 0.24 uM/kg; type: functional, Canis lupus familiaris, Cardiac ventricle; procedure, shortened: as §4
Canis familiaris [31] = test: Number of canine in which nonsustained ventricular tachycardia (NSVT) was observed in PES-induced arrhythmias at an cumulative intravenous dose of 0.72 uM/kg; type: functional, Canis lupus familiaris, Cardiac ventricle; procedure, shortened: as §4
Canis familiaris [32] = test: Ventricular MAPD90 measured in canine 24-h Infarction model at an cumulative intravenous dose of 0.24 uM/kg; type: functional, Canis lupus familiaris, Heart; procedure, shortened: as §2
Canis familiaris [33] = test: Atrial effective refractory period (AEPR) measured in canine 24-h Infarction model at an cumulative intravenous dose of 0.72 uM/kg; type: functional, Canis lupus familiaris, Cardiac atrium; procedure, shortened: as §1

CCN(CCCCCC(C)(C)F)CCC[C@H](O)c1ccc(NS(C)(=O)=O)cc1.O=C(O)/C=C/C(=O)O
AERP (Canis familiaris [1]): 160 ms
AERP (Canis familiaris [2]): 164 ms
AERP (Canis familiaris [3]): 166 ms
AERP (Canis familiaris [4]): 162 ms
BP (Canis familiaris [5]): 119 mmHg
QT interval (Canis familiaris [6]): 238 ms
QT interval (Canis familiaris [7]): 218 ms
QT interval (Canis familiaris [8]): 208 ms
QT interval (Canis familiaris [9]): 205 ms
AERP (Canis familiaris [10]): 149 ms
HR (Canis familiaris [11]): 127 beats min-1
HR (Canis familiaris [12]): 114 beats min-1
HR (Canis familiaris [13]): 127 beats min-1
HR (Canis familiaris [14]): 135 beats min-1
Atrial MAPD90 (Canis familiaris [15]): 209 ms
No. of canine (Canis familiaris [16]): 0
No. of canine (Canis familiaris [17]): 1
No. of canine (Canis familiaris [18]): 0
PVCs (Canis familiaris [19]): 53 number min-1
PVCs (Canis familiaris [20]): 73 number min-1
No. of canine (Canis familiaris [21]): 8
No. of canine (Canis familiaris [22]): 10
HR (Canis familiaris [23]): 114 beats min-1
HR (Canis familiaris [24]): 118 beats min-1
VERP (Canis familiaris [25]): 180 ms
VERP (Canis familiaris [26]): 138 ms
VERP (Canis familiaris [27]): 137 ms
VERP (Canis familiaris [28]): 143 ms
VERP (Canis familiaris [29]): 142 ms
No. of canine (Canis familiaris [30]): 1
No. of canine (Canis familiaris [31]): 0
Ventricular MAPD90 (Canis familiaris [32]): 162 ms
AERP (Canis familiaris [33]): 166 ms
